Columns and labels:
Staphylococcus aureus [1] = assay: Antibacterial activity against […] Staphylococcus aureus ATCC 25923 assessed as concentration required to inhibit visible growth by CLSI protocol based serial microdilution method; assay type: functional
Staphylococcus aureus [2] = assay: Antibacterial activity against […] Staphylococcus aureus ATCC 25923 assessed as bacterial growth inhibition by CLSI protocol based serial microdilution method; assay type: functional
Enterococcus faecalis [3] = assay: Antibacterial activity against Enterococcus faecalis ATCC 51299 assessed as concentration required to inhibit visible growth by CLSI protocol based serial microdilution method; assay type: functional
Enterococcus faecalis [4] = assay: Antibacterial activity against Enterococcus faecalis ATCC 51299 assessed as bacterial growth inhibition by CLSI protocol based serial microdilution method; assay type: functional
Pseudomonas aeruginosa [5] = assay: Antibacterial activity against Pseudomonas aeruginosa ATCC 9027 assessed as concentration required to inhibit visible growth by CLSI protocol based serial microdilution method; assay type: functional
Pseudomonas aeruginosa [6] = assay: Antibacterial activity against Pseudomonas aeruginosa ATCC 9027 assessed as bacterial growth inhibition by CLSI protocol based serial microdilution method; assay type: functional
Escherichia coli [7] = assay: Antibacterial activity against Escherichia coli ATCC 25922 assessed as concentration required to inhibit visible growth by CLSI protocol based serial microdilution method; assay type: functional
Escherichia coli [8] = assay: Antibacterial activity against Escherichia coli ATCC 25922 assessed as bacterial growth inhibition by CLSI protocol based serial microdilution method; assay type: functional
Salmonella typhimurium [9] = assay: Antibacterial activity against Salmonella enterica ATCC 14028 assessed as concentration required to inhibit visible growth by CLSI protocol based serial microdilution method; assay type: functional, Salmonella enterica subsp. enterica serovar Typhimurium
Salmonella typhimurium [10] = assay: Antibacterial activity against Salmonella enterica ATCC 14028 assessed as bacterial growth inhibition by CLSI protocol based serial microdilution method; assay type: functional, Salmonella enterica subsp. enterica serovar Typhimurium
Citrobacter freundii [11] = assay: Antibacterial activity against Citrobacter freundii ATCC 8090 assessed as concentration required to inhibit visible growth by CLSI protocol based serial microdilution method; assay type: functional
Citrobacter freundii [12] = assay: Antibacterial activity against Citrobacter freundii ATCC 8090 assessed as bacterial growth inhibition by CLSI protocol based serial microdilution method; assay type: functional
Proteus vulgaris [13] = assay: Antibacterial activity against Proteus vulgaris ATCC 6380 assessed as concentration required to inhibit visible growth by CLSI protocol based serial microdilution method; assay type: functional
Proteus vulgaris [14] = assay: Antibacterial activity against Proteus vulgaris ATCC 6380 assessed as bacterial growth inhibition by CLSI protocol based serial microdilution method; assay type: functional
Candida albicans [15] = assay: Antifungal activity against Candida albicans CEMTC 34 assessed as concentration required to inhibit visible growth by CLSI protocol based serial microdilution method; assay type: functional
Summary of the method: (§1)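 Candida albicans grown in Sabouraud dextrose broth with two-fold serial compound dilutions from water stocks; final inoculum about 5 × 10⁵ CFU/mL. Incubated at 37 °C with orbital shaking (580 rpm). MIC is the lowest concentration preventing growth, by absorbance at 595 nm. MFC is the lowest concentration with no visible growth. Duplicates in two separate experiments.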

Candida albicans [16] = assay: Antifungal activity against Candida albicans CEMTC 34 assessed as fungal growth inhibition by CLSI protocol based serial microdilution method; assay type: functional; summary of the method: as §1
[17] = Cytotoxicity against human MCF7 cells assessed as reduction in cell viability measured after 24 hrs by MTT assay; assay type: cell-based
Summary of the method: (§2)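 HEK293T or MCF-7 cells in IMDM with 10% FBS, seeded at 20,000 per well and grown overnight. Compounds at […] in fresh medium for 24 h at 37 °C, 5% CO₂. MTT then added for 4 h, precipitate dissolved overnight in SDS-HCl, absorbance read at 570 nm. Viability expressed relative to untreated cells, giving CC₅₀. Duplicate wells, at least two independent repeats.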

[18] = Cytotoxicity against HEK293T cells assessed as reduction in cell viability measured after 24 hrs by MTT assay; assay type: cell-based, HEK-293T; details: human; summary of the method: as §2
[19] = Selectivity index, ratio of CC50 for HEK293T cells assessed as reduction in cell viability measured after 24 hrs by MTT assay to MIC for Staphylococcus aureus ATCC 25923 assessed as bacterial growth inhibition by CLSI protocol based serial microdilution method; assay type: toxicity; details: human, read-out: Selectivity Index
[20] = Selectivity index, ratio of CC50 for HEK293T cells assessed as reduction in cell viability measured after 24 hrs by MTT assay to MIC for Enterococcus faecalis ATCC 51299 assessed as bacterial growth inhibition by CLSI protocol based serial microdilution method; assay type: toxicity; details: human, read-out: Selectivity Index
[21] = Selectivity index, ratio of CC50 for HEK293T cells assessed as reduction in cell viability measured after 24 hrs by MTT assay to MIC for Pseudomonas aeruginosa ATCC 9027 assessed as bacterial growth inhibition by CLSI protocol based serial microdilution method; assay type: toxicity; details: human, read-out: Selectivity Index
[22] = Selectivity index, ratio of CC50 for HEK293T cells assessed as reduction in cell viability measured after 24 hrs by MTT assay to MIC for Escherichia coli ATCC 25922 assessed as bacterial growth inhibition by CLSI protocol based serial microdilution method; assay type: toxicity; details: human, read-out: Selectivity Index
[23] = Selectivity index, ratio of CC50 for HEK293T cells assessed as reduction in cell viability measured after 24 hrs by MTT assay to MIC for Citrobacter freundii ATCC 8090 assessed as bacterial growth inhibition by CLSI protocol based serial microdilution method; assay type: toxicity; details: human, read-out: Selectivity Index
[24] = Selectivity index, ratio of CC50 for HEK293T cells assessed as reduction in cell viability measured after 24 hrs by MTT assay to MIC for Proteus vulgaris ATCC 6380 assessed as bacterial growth inhibition by CLSI protocol based serial microdilution method; assay type: toxicity; details: human, read-out: Selectivity Index
[25] = Selectivity index, ratio of CC50 for HEK293T cells assessed as reduction in cell viability measured after 24 hrs by MTT assay to MIC for Candida albicans CEMTC 34 assessed as bacterial growth inhibition by CLSI protocol based serial microdilution method; assay type: toxicity; details: human, read-out: Selectivity Index
Summary of the method: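 SI = CC₅₀ (HEK293T) / MIC. HEK293T cells were seeded at 20,000/well overnight, then exposed to 10–250 µg/mL in IMDM with 10% FBS for 24 h. MTT was added for 4 h, solubilised with SDS-HCl, and read at 570 nm; duplicates, ≥2 independent runs. MIC came from two-fold dilutions in Sabouraud dextrose broth at ~5 × 10⁵ CFU/mL, 37 °C with shaking, read at 595 nm, in duplicate.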

Influenza A virus = assay: Antiviral activity against Influenza A virus (A/Puerto Rico/8/34 (H1N1) infected in MDCK cells assessed as decrease in viral titer preincubated for 1 hr followed by viral infection and cultivated for 48 hrs followed by supernatant transferred to chicken erythrocyte for 1 hr followed by measuring ability to cause positive hemagglutination; assay type: functional, organism-based; details: A/Puerto Rico/8/1934(H1N1)
Summary of the method: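 MDCK monolayers in MEM were pre-incubated with compound for 1 h at 37 °C, then infected with 10-fold virus dilutions (10⁻¹–10⁻⁶) and held 48 h at 37 °C, 5% CO₂. Supernatant was mixed with an equal volume of 1% chicken erythrocytes, 60 min at room temperature. Titre was taken from the highest dilution giving full agglutination (log₁₀ EID₅₀). Triplicate per concentration.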

[26] = Cytotoxicity against MDCK cells assessed as cell death incubated for 48 hrs by MTT assay; assay type: cell-based, Canis lupus familiaris; details: dog
[27] = Selectivity index, ratio of CC50 for MDCK cells to EC50 for Influenza A virus (A/Puerto Rico/8/34 (H1N1)) infected in MDCK cells; assay type: toxicity, cell-based; details: dog, read-out: Ratio CC50/EC50
Summary of the method: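 Ratio of CC₅₀ to EC₅₀, both in MDCK cells, with cytotoxicity run in parallel with the antiviral assay. EC₅₀ is the concentration halving virus production (0.3 log₁₀ EID₅₀ titre drop). It was obtained after 1 h compound pre-incubation, infection, 48 h at 37 °C, and hemagglutination read-out with 1% chicken erythrocytes.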

[28] = Selectivity index, ratio of CC50 for HEK293T cells assessed as reduction in cell viability measured after 24 hrs by MTT assay to MIC for Salmonella enterica ATCC 14028 assessed as bacterial growth inhibition by CLSI protocol based serial microdilution method; assay type: toxicity; details: human, read-out: Selectivity Index

SMILES	MBC (Staphylococcus aureus [1])	MIC (Staphylococcus aureus [2])	MBC (Enterococcus faecalis [3])	MIC (Enterococcus faecalis [4])	MBC (Pseudomonas aeruginosa [5])	MIC (Pseudomonas aeruginosa [6])	MBC (Escherichia coli [7])	MIC (Escherichia coli [8])	MBC (Salmonella typhimurium [9])	MIC (Salmonella typhimurium [10])	MBC (Citrobacter freundii [11])	MIC (Citrobacter freundii [12])	MBC (Proteus vulgaris [13])	MIC (Proteus vulgaris [14])	MFC (Candida albicans [15])	MIC (Candida albicans [16])	CC50 at 24 h [17]	CC50 at 24 h [18]	selectivity ratio at 24 h [19]	selectivity ratio at 24 h [20]	also measured
CCCCCCCCCCCC[N+]12CC[N+](Cc3cccc(C[N+]45CC[N+](CCCCCCCCCCCC)(CC4)CC5)c3)(CC1)CC2	1.6 µg/mL	0.6 µg/mL	1.6 µg/mL	1.6 µg/mL	3.1 µg/mL	1.6 µg/mL	3.1 µg/mL	1.6 µg/mL	3.1 µg/mL	1.6 µg/mL	3.1 µg/mL	1.6 µg/mL	25 µg/mL	25 µg/mL	12.5 µg/mL	12.5 µg/mL	17 µg/mL	16 µg/mL	27	10	selectivity ratio at 24 h [21]: 10; selectivity ratio at 24 h [22]: 10; selectivity ratio at 24 h [23]: 10; selectivity ratio at 24 h [24]: < 1; selectivity ratio at 24 h [25]: 1; EC50 (Influenza A virus): 1.3 µg/mL; CC50 at 48 h [26]: 8.4 µg/mL; selectivity ratio [27]: 6; selectivity ratio at 24 h [28]: 10
CCCCCCCCCCCC[N+]12CC[N+](Cc3ccc(C[N+]45CC[N+](CCCCCCCCCCCC)(CC4)CC5)cc3)(CC1)CC2	1.2 µg/mL	0.6 µg/mL	1.6 µg/mL	1.6 µg/mL	12.5 µg/mL	6.3 µg/mL	3.1 µg/mL	1.6 µg/mL	3.1 µg/mL	1.6 µg/mL	3.1 µg/mL	1.6 µg/mL	25 µg/mL	12.5 µg/mL	12.5 µg/mL	12.5 µg/mL	16 µg/mL	16 µg/mL	27	10	selectivity ratio at 24 h [21]: 3; selectivity ratio at 24 h [22]: 10; selectivity ratio at 24 h [23]: 10; selectivity ratio at 24 h [24]: 1; selectivity ratio at 24 h [25]: 1; EC50 (Influenza A virus): 1 µg/mL; CC50 at 48 h [26]: 2.9 µg/mL; selectivity ratio [27]: 3; selectivity ratio at 24 h [28]: 10

From ChEMBL document CHEMBL4715780, “Biological evaluation of tetracationic compounds based on two 1,4-diazabicyclo[2.2.2]octane moieties connected by different linkers” (Bioorg Med Chem, 2016)
